# Experimental data: ChEMBL document CHEMBL5550111, “Design, synthesis and biological evaluation of aryloxy thiophosphoramidate triesters of anticancer nucleoside analogues” (Bioorg Med Chem, 2024)
# Legend:
# MIA PaCa-2 [1] = experiment: Cytotoxicity against human MIA PaCa-2 cells assessed as inhibition of cell viability incubated for 72 hrs by MTS assay; assay type: functional, cell-based; conditions: MIA PaCa-2, 72 h
# In short: (§1)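 Cells seeded at 0.5 to 100 × 10^3 per well the day before treatment, then exposed for 72 h to 9 serial concentrations (3.16-fold dilutions, top 198 μM), in duplicate. MTS added for a final 4 h at 37 °C and absorbance read. IC50 is the concentration giving 50% loss of viability. MI% is the maximum inhibition over the tested range.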
# MIA PaCa-2 [2] = experiment: Cytotoxicity against human MIA PaCa-2 cells assessed as maximum inhibition of cell viability upto 198 uM incubated for 72 hrs by MTS assay relative to control; assay type: functional; conditions: up to 198 µM
# In short: (§2)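 Cells seeded at 0.5 to 100 × 10^3 per well the day before drug addition, then exposed to compound for 72 h. MTS added afterwards, with a further 4 h at 37 °C, and absorbance read. Tested in duplicate at 9 serial 3.16-fold dilutions, top concentration 198 μM. MI% is the maximum inhibition of viability across the tested range.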
# RT112/84 [3] = experiment: Cytotoxicity against human RT112/84 cells assessed as inhibition of cell viability incubated for 72 hrs by MTS assay; assay type: functional, cell-based; conditions: RT112/84, 72 h; in short: as §1
# RT112/84 [4] = experiment: Cytotoxicity against human RT112/84 cells assessed as maximum inhibition of cell viability upto 198 uM incubated for 72 hrs by MTS assay relative to control; assay type: functional; conditions: up to 198 µM; in short: as §2
# HT-29 [5] = experiment: Cytotoxicity against human HT-29 cells assessed as inhibition of cell viability incubated for 72 hrs by MTS assay; assay type: functional, cell-based; conditions: HT-29, 72 h; in short: as §1
# HT-29 [6] = experiment: Cytotoxicity against human HT-29 cells assessed as maximum inhibition of cell viability upto 198 uM incubated for 72 hrs by MTS assay relative to control; assay type: functional; conditions: up to 198 µM; in short: as §2
# COLO 205 [7] = experiment: Cytotoxicity against human COLO 205 cells assessed as inhibition of cell viability incubated for 72 hrs by MTS assay; assay type: functional, cell-based; conditions: COLO 205, 72 h; in short: as §1
# COLO 205 [8] = experiment: Cytotoxicity against human COLO 205 cells assessed as maximum inhibition of cell viability upto 198 uM incubated for 72 hrs by MTS assay relative to control; assay type: functional; conditions: up to 198 µM; in short: as §2
# OVCAR-3 [9] = experiment: Cytotoxicity against human OVCAR-3 cells assessed as inhibition of cell viability incubated for 72 hrs by MTS assay; assay type: functional, cell-based; conditions: OVCAR-3, 72 h; in short: as §1
# OVCAR-3 [10] = experiment: Cytotoxicity against human OVCAR-3 cells assessed as maximum inhibition of cell viability upto 198 uM incubated for 72 hrs by MTS assay relative to control; assay type: functional; conditions: up to 198 µM; in short: as §2
# SK-MES-1 [11] = experiment: Cytotoxicity against human SK-MES-1 cells assessed as inhibition of cell viability incubated for 72 hrs by MTS assay; assay type: functional, cell-based; conditions: SK-MES-1, 72 h; in short: as §1
# SK-MES-1 [12] = experiment: Cytotoxicity against human SK-MES-1 cells assessed as maximum inhibition of cell viability upto 198 uM incubated for 72 hrs by MTS assay relative to control; assay type: functional; conditions: up to 198 µM; in short: as §2
# NCI-H1975 [13] = experiment: Cytotoxicity against human NCI-H1975 cells assessed as inhibition of cell viability incubated for 72 hrs by MTS assay; assay type: functional, cell-based; conditions: NCI-H1975, 72 h; in short: as §1
# NCI-H1975 [14] = experiment: Cytotoxicity against human NCI-H1975 cells assessed as maximum inhibition of cell viability upto 198 uM incubated for 72 hrs by MTS assay relative to control; assay type: functional; conditions: up to 198 µM; in short: as §2
# HepG2 [15] = experiment: Cytotoxicity against human HepG2 cells assessed as inhibition of cell viability incubated for 72 hrs by MTS assay; assay type: functional, cell-based; conditions: HepG2, 72 h; in short: as §1
# HepG2 [16] = experiment: Cytotoxicity against human HepG2 cells assessed as maximum inhibition of cell viability upto 198 uM incubated for 72 hrs by MTS assay relative to control; assay type: functional; conditions: up to 198 µM; in short: as §2
# RPMI-8226 [17] = experiment: Cytotoxicity against human RPMI-8226 cells assessed as inhibition of cell viability incubated for 72 hrs by MTS assay; assay type: functional, cell-based; conditions: RPMI-8226, 72 h; in short: as §1
# RPMI-8226 [18] = experiment: Cytotoxicity against human RPMI-8226 cells assessed as maximum inhibition of cell viability upto 198 uM incubated for 72 hrs by MTS assay relative to control; assay type: functional; conditions: up to 198 µM; in short: as §2
# [19] = Prodrug activation assessed as carboxypeptidase Y (unknown origin) mediated (2S)-2-[[[(2R,3S,5R)-[…]-3-hydroxy-tetrahydrofuran-2-yl]methoxy-hydroxy-phosphoryl]amino]propanoic acid formation from intermediate (2S)-2-[[[(2R,3S,5R)-5-(5-fluoro-2,4-dioxo-pyrimidin-1-yl)-3-hydroxy-tetrahydrofuran-2-yl]methoxy-(1-naphthyloxy)phosphinothioyl]amino]propanoic acid at 5 mg measured for 48 hrs by 31P-NMR assay
# In short: (§3)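 Thiophosphoramidate (5 mg, about 0.008 mmol) dissolved in 150 µL acetone-d6, with 300 µL TRIZMA buffer pH 7.6 added. Enzymatic conversion followed by 31P-NMR.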
# PANC-1 [20] = experiment: Cytotoxicity against human PANC-1 cells assessed as inhibition of cell viability incubated for 72 hrs by MTS assay; assay type: functional, cell-based; conditions: PANC-1, 72 h; in short: as §1
# PANC-1 [21] = experiment: Cytotoxicity against human PANC-1 cells assessed as maximum inhibition of cell viability upto 198 uM incubated for 72 hrs by MTS assay relative to control; assay type: functional; conditions: up to 198 µM; in short: as §2
# BXPC-3 [22] = experiment: Cytotoxicity against human BXPC-3 cells assessed as inhibition of cell viability incubated for 72 hrs by MTS assay; assay type: functional, cell-based; conditions: BXPC-3, 72 h; in short: as §1
# BXPC-3 [23] = experiment: Cytotoxicity against human BXPC-3 cells assessed as maximum inhibition of cell viability upto 198 uM incubated for 72 hrs by MTS assay relative to control; assay type: functional; conditions: up to 198 µM; in short: as §2
# [24] = Cytotoxicity against human T24/83 cells assessed as inhibition of cell viability incubated for 72 hrs by MTS assay; assay type: functional, cell-based; conditions: T24/83, 72 h; in short: as §1
# PC-3 [25] = experiment: Cytotoxicity against human PC-3 cells assessed as inhibition of cell viability incubated for 72 hrs by MTS assay; assay type: functional, cell-based; conditions: PC-3, 72 h; in short: as §1
# PC-3 [26] = experiment: Cytotoxicity against human PC-3 cells assessed as maximum inhibition of cell viability upto 198 uM incubated for 72 hrs by MTS assay relative to control; assay type: functional; conditions: up to 198 µM; in short: as §2
# MDA-MB-231 [27] = experiment: Cytotoxicity against human MDA-MB-231 cells assessed as inhibition of cell viability incubated for 72 hrs by MTS assay; assay type: functional, cell-based; conditions: MDA-MB-231, 72 h; in short: as §1
# MDA-MB-231 [28] = experiment: Cytotoxicity against human MDA-MB-231 cells assessed as maximum inhibition of cell viability upto 198 uM incubated for 72 hrs by MTS assay relative to control; assay type: functional; conditions: up to 198 µM; in short: as §2
# A2780 [29] = experiment: Cytotoxicity against human A2780 cells assessed as inhibition of cell viability incubated for 72 hrs by MTS assay; assay type: functional, cell-based; conditions: A2780, 72 h; in short: as §1
# A2780 [30] = experiment: Cytotoxicity against human A2780 cells assessed as maximum inhibition of cell viability upto 198 uM incubated for 72 hrs by MTS assay relative to control; assay type: functional; conditions: up to 198 µM; in short: as §2
# [31] = Prodrug activation assessed as carboxypeptidase Y (unknown origin) mediated intermediate (2S)-2-[[[(2R,3R,5R)-5-(4-amino-2-oxo-pyrimidin-1-yl)-4,4-difluoro-3-hydroxy-tetrahydrofuran-2-yl]methoxy-phenoxy-phosphinothioyl]amino]propanoic acid formation at 5 mg measured after 5 hrs by 31P-NMR assay; set-up: species or system Homo sapiens; in short: as §3
# [32] = Prodrug activation assessed as carboxypeptidase Y (unknown origin) mediated (2S)-2-[[[(2R,3R,5R)-5-(4-amino-2-oxo-pyrimidin-1-yl)-4,4-difluoro-3-hydroxy-tetrahydrofuran-2-yl]methoxy-hydroxy-phosphoryl]amino]propanoic acid formation from intermediate (2S)-2-[[[(2R,3R,5R)-5-(4-amino-2-oxo-pyrimidin-1-yl)-4,4-difluoro-3-hydroxy-tetrahydrofuran-2-yl]methoxy-phenoxy-phosphinothioyl]amino]propanoic acid at 5 mg measured for 48 hrs by 31P-NMR assay; in short: as §3
SMILES,IC50 (MIA PaCa-2 [1]) [µM],Imax (MIA PaCa-2 [2]) [%],IC50 (RT112/84 [3]) [µM],Imax (RT112/84 [4]) [%],IC50 (HT-29 [5]) [µM],Imax (HT-29 [6]) [%],IC50 (COLO 205 [7]) [µM],Imax (COLO 205 [8]) [%],IC50 (OVCAR-3 [9]) [µM],Imax (OVCAR-3 [10]) [%],IC50 (SK-MES-1 [11]) [µM],Imax (SK-MES-1 [12]) [%],IC50 (HepG2 [15]) [µM],Imax (HepG2 [16]) [%],other results
C[C@H](NP(=S)(OC[C@H]1O[C@@H](n2cc(F)c(=O)[nH]c2=O)C[C@@H]1O)Oc1cccc2ccccc12)C(=O)OCc1ccccc1 (stereo partly specified),2.69,100,2.49,97,2.81,100,4,100,21.5,100,2.49,97,25.5,100,IC50 (NCI-H1975 [13]): 100 µM; Imax (NCI-H1975 [14]): 100%; IC50 (RPMI-8226 [17]): 6.63 µM; Imax (RPMI-8226 [18]): 100%; Drug metabolism [19]: Metabolite_Detected
C[C@H](NP(=S)(OC[C@H]1O[C@@H](n2ccc(N)nc2=O)C(F)(F)[C@@H]1O)Oc1ccccc1)C(=O)OCc1ccccc1 (stereo partly specified),3.83,99,0.92,94,11.5,99,22.3,97,97.4,46,0.92,94,27.1,98,IC50 (PANC-1 [20]): 76.4 µM; Imax (PANC-1 [21]): 99%; IC50 (BXPC-3 [22]): 8.16 µM; Imax (BXPC-3 [23]): 95%; IC50 [24]: 0.32 µM; IC50 (PC-3 [25]): 43.9 µM; Imax (PC-3 [26]): 96%; IC50 (MDA-MB-231 [27]): 11.6 µM; Imax (MDA-MB-231 [28]): 91%; IC50 (A2780 [29]): 3.58 µM; Imax (A2780 [30]): 100%; Drug metabolism [31]: Metabolite_Detected; Drug metabolism [32]: Metabolite_Detected
